Assay results: ChEMBL document CHEMBL1153726, “Synthesis and anticancer activity of sclerophytin-inspired hydroisobenzofurans” (Bioorg Med Chem Lett, 2009)

What was measured:
Assay type in all cases: functional
BT-549 [1] = assay: Growth inhibition of human BT549 cells at 1 nM after 96 hrs by MTT assay; design: scale not given: the % may be the effect or the level left
MDA-MB-435 = assay: Growth inhibition of human MDA-MB-435 cells at 1 nM after 96 hrs by MTT assay; design: scale not given: the % may be the effect or the level left
M14 = assay: Growth inhibition of human M14 cells at 1 nM after 96 hrs by MTT assay; design: scale not given: the % may be the effect or the level left
LOX IMVI = assay: Growth inhibition of human LOXIMVI cells at 1 nM after 96 hrs by MTT assay; design: scale not given: the % may be the effect or the level left
SNB-19 = assay: Growth inhibition of human SNB19 cells at 1 nM after 96 hrs by MTT assay; design: scale not given: the % may be the effect or the level left
HCT-116 = assay: Growth inhibition of human HCT116 cells at 1 nM after 96 hrs by MTT assay; design: scale not given: the % may be the effect or the level left
HOP-92 = assay: Growth inhibition of human HOP92 cells at 1 nM after 96 hrs by MTT assay; design: scale not given: the % may be the effect or the level left
BT-549 [2] = assay: Growth inhibition of human BT549 cells at 10 uM after 96 hrs by MTT assay; design: scale not given: the % may be the effect or the level left
SK-OV-3 [3] = assay: Growth inhibition of human SKOV3 cells at 10 uM after 96 hrs by MTT assay; design: scale not given: the % may be the effect or the level left
UACC-62 = assay: Growth inhibition of human UACC62 cells at 10 uM after 96 hrs by MTT assay; design: scale not given: the % may be the effect or the level left
SK-MEL-5 = assay: Growth inhibition of human SK-MEL-5 cells at 10 uM after 96 hrs by MTT assay; design: scale not given: the % may be the effect or the level left
NCI-H23 = assay: Growth inhibition of human NCI-H23 cells at 10 uM after 96 hrs by MTT assay; design: scale not given: the % may be the effect or the level left
SNB-75 = assay: Growth inhibition of human SNB75 cells at 10 nM after 96 hrs by MTT assay; design: scale not given: the % may be the effect or the level left
SW-620 = assay: Growth inhibition of human SW620 cells after 96 hrs by MTT assay; details: SW-620, 96 h
Summary of the method: (§1)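 Tested in the NCI 60-cell-line panel in five-dose format; GI50 and LC50 values reported for each cell line.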

SK-MEL-2 = assay: Growth inhibition of human SK-MEL-2 cells after 96 hrs by MTT assay; details: SK-MEL-2, 96 h; summary of the method: as §1
SK-MEL-28 = assay: Growth inhibition of human SK-MEL-28 cells after 96 hrs by MTT assay; details: SK-MEL-28, 96 h; summary of the method: as §1
IGROV-1 = assay: Growth inhibition of human IGROV1 cells after 96 hrs by MTT assay; details: IGROV-1, 96 h
Summary of the method: (§2)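 Run in the NCI 60 human tumour cell line panel as a five-dose assay. GI50 and LC50 were reported for each cell line.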

OVCAR-8 = assay: Growth inhibition of human OVCAR8 cells after 96 hrs by MTT assay; details: OVCAR-8, 96 h; summary of the method: as §1
NCI/ADR-RES [4] = assay: Growth inhibition of human NCI/ADR-RES cells after 96 hrs by MTT assay; summary of the method: as §2
[5] = Growth inhibition of human RPMI8266 cells at 10 nM after 96 hrs by MTT assay; design: scale not given: the % may be the effect or the level left
HCC 2998 = assay: Growth inhibition of human HCC2998 cells after 96 hrs by MTT assay; details: HCC 2998, 96 h; summary of the method: as §2
A549 = assay: Growth inhibition of human A549 cells after 96 hrs by MTT assay; details: A549, 96 h
MOLT-4 = assay: Growth inhibition of human MOLT4 cells after 96 hrs by MTT assay; details: MOLT-4, 96 h; summary of the method: as §2
K562 [6] = assay: Growth inhibition of human K562 cells after 96 hrs by MTT assay; details: K562, 96 h; summary of the method: as §2
RXF 393 = assay: Growth inhibition of human RXF393 cells at 1 uM after 96 hrs by MTT assay; design: scale not given: the % may be the effect or the level left
NCI/ADR-RES [7] = assay: Growth inhibition of human NCI/ADR-RES cells at 1 uM after 96 hrs by MTT assay; design: scale not given: the % may be the effect or the level left
OVCAR-4 = assay: Growth inhibition of human OVCAR4 cells at 1 uM after 96 hrs by MTT assay; design: scale not given: the % may be the effect or the level left
SK-OV-3 [8] = assay: Growth inhibition of human SKOV3 cells at 100 nM after 96 hrs by MTT assay; design: scale not given: the % may be the effect or the level left
UACC-257 = assay: Growth inhibition of human UACC257 cells at 100 nM after 96 hrs by MTT assay; design: scale not given: the % may be the effect or the level left
NCI-H522 = assay: Growth inhibition of human NCI-H522 cells at 100 nM after 96 hrs by MTT assay; design: scale not given: the % may be the effect or the level left
NCI-H226 = assay: Growth inhibition of human NCI-H226 cells at 100 nM after 96 hrs by MTT assay; design: scale not given: the % may be the effect or the level left
EKVX = assay: Growth inhibition of human EKVX cells at 100 nM after 96 hrs by MTT assay; design: scale not given: the % may be the effect or the level left
K562 [9] = assay: Growth inhibition of human K562 cells at 100 nM after 96 hrs by MTT assay; design: scale not given: the % may be the effect or the level left
[10] = Growth inhibition of human Hs 578T cells at 10 nM after 96 hrs by MTT assay; design: scale not given: the % may be the effect or the level left
DU-145 = assay: Growth inhibition of human DU145 cells at 10 nM after 96 hrs by MTT assay; design: scale not given: the % may be the effect or the level left
[11] = read-out: LC50 (the source's name)
[12] = read-out: Log10GI50 (converted)
[13] = read-out: Log10LC50 (converted)

Compound: C=C(C)[C@H]1CC=C(C)C2=CO[C@@H](c3ccccc3F)[C@@H]21
- Activity (BT-549 [1]): 97%
- Activity (MDA-MB-435): 92%
- Activity (M14): 97%
- Activity (LOX IMVI): 97%
- Activity (SNB-19): 94%
- Activity (HCT-116): 102%
- Activity (HOP-92): 88%
- Activity (BT-549 [2]): 112.93%
- Activity (SK-OV-3 [3]): 93.49%
- Activity (UACC-62): 54.63%
- Activity (SK-MEL-5): 84.67%
- Activity (NCI-H23): 95.4%
- Activity (SNB-75): 81%
- GI50 (SW-620; read-out: GI50): 4.49 µM
- CC50 (SW-620; [11]): 43.4 µM
- GI50 (SW-620; [12]): 4.47 µM
- CC50 (SW-620; [13]): 43.7 µM
- TGI (SW-620; read-out: Log10TGI (converted)): 15.8 µM
- TGI (SW-620; read-out: TGI): 15.9 µM
- GI50 (SK-MEL-2; read-out: GI50): 3.74 µM
- CC50 (SK-MEL-2; [11]): 55.2 µM
- GI50 (SK-MEL-2; [12]): 3.72 µM
- CC50 (SK-MEL-2; [13]): 55 µM
- TGI (SK-MEL-2; read-out: Log10TGI (converted)): 19.1 µM
- TGI (SK-MEL-2; read-out: TGI): 19.2 µM
- GI50 (SK-MEL-28; read-out: GI50): 10.5 µM
- CC50 (SK-MEL-28; [11]): 47.1 µM
- GI50 (SK-MEL-28; [12]): 10.5 µM
- CC50 (SK-MEL-28; [13]): 46.8 µM
- TGI (SK-MEL-28; read-out: Log10TGI (converted)): 22.4 µM
- TGI (SK-MEL-28; read-out: TGI): 22.2 µM
- GI50 (IGROV-1; read-out: GI50): 11.3 µM
- CC50 (IGROV-1; [11]): > 100 µM
- GI50 (IGROV-1; [12]): 11.2 µM
- CC50 (IGROV-1; [13]): > 100 µM
- TGI (IGROV-1; read-out: Log10TGI (converted)): 34.7 µM
- TGI (IGROV-1; read-out: TGI): 34.6 µM
- GI50 (OVCAR-8; read-out: GI50): 11.9 µM
- CC50 (OVCAR-8; [11]): 79 µM
- GI50 (OVCAR-8; [12]): 11.7 µM
- CC50 (OVCAR-8; [13]): 79.4 µM
- TGI (OVCAR-8; read-out: Log10TGI (converted)): 30.9 µM
- TGI (OVCAR-8; read-out: TGI): 30.6 µM
- GI50 (NCI/ADR-RES [4]; read-out: GI50): 3.67 µM
- CC50 (NCI/ADR-RES [4]; [11]): 56.1 µM
- GI50 (NCI/ADR-RES [4]; [12]): 3.63 µM
- CC50 (NCI/ADR-RES [4]; [13]): 56.2 µM
- TGI (NCI/ADR-RES [4]; read-out: Log10TGI (converted)): 17.8 µM
- TGI (NCI/ADR-RES [4]; read-out: TGI): 17.9 µM
- Activity [5]: 56%
- GI50 (HCC 2998; read-out: GI50): 6.4 µM
- CC50 (HCC 2998; [11]): 45.3 µM
- GI50 (HCC 2998; [12]): 6.46 µM
- CC50 (HCC 2998; [13]): 45.7 µM
- TGI (HCC 2998; read-out: Log10TGI (converted)): 19.5 µM
- TGI (HCC 2998; read-out: TGI): 19.3 µM
- GI50 (A549; read-out: GI50): 6.17 µM
- CC50 (A549; [11]): > 100 µM
- GI50 (A549; [12]): 6.17 µM
- CC50 (A549; [13]): > 100 µM
- TGI (A549; read-out: Log10TGI (converted)): 30.2 µM
- TGI (A549; read-out: TGI): 30.1 µM
- GI50 (MOLT-4; read-out: GI50): 2.12 µM
- CC50 (MOLT-4; [11]): 56.2 µM
- GI50 (MOLT-4; [12]): 2.14 µM
- CC50 (MOLT-4; [13]): 56.2 µM
- TGI (MOLT-4; read-out: Log10TGI (converted)): 7.08 µM
- TGI (MOLT-4; read-out: TGI): 7.03 µM
- GI50 (K562 [6]; read-out: GI50): 2.04 µM
- CC50 (K562 [6]; [11]): 49.3 µM
- GI50 (K562 [6]; [12]): 2.04 µM
- CC50 (K562 [6]; [13]): 49 µM
- TGI (K562 [6]; read-out: Log10TGI (converted)): 13.2 µM
- TGI (K562 [6]; read-out: TGI): 13.2 µM
- Activity (RXF 393): 44%
- Activity (NCI/ADR-RES [7]): 26%
- Activity (OVCAR-4): 33%
- Activity (SK-OV-3 [8]): 98%
- Activity (UACC-257): 81%
- Activity (NCI-H522): 71%
- Activity (NCI-H226): 75%
- Activity (EKVX): 80%
- Activity (K562 [9]): 68%
- Activity [10]: 83%
- Activity (DU-145): 84%
